{"data": "Assay results of several laboratories", "target": "Protein kinase C theta type (PRKCQ, Homo sapiens, UniProt Q04759)", "note": "Each line is one published result; the experiments were not run side by side."}
{"SMILES": "NS(=O)(=O)c1cc(NC(=O)Cc2ccccc2)ccc1Oc1cccc(Cl)c1", "observed": "cell-free assay", "technique": "competition with immobilised ligand", "concentration": "1 µM", "measurement": "remaining binding", "result": "74%"}
{"SMILES": "COc1cc2ncnc(Nc3ccc(Oc4ccccc4)cc3C)c2cc1OC", "observed": "enzyme activity", "mode": "inhibitor", "concentration": "1 µM", "measurement": "inhibition", "result": "2%"}
{"SMILES": "Nc1ncnc2occ(-c3ccc(NC(=O)Nc4cc(C(F)(F)F)ccc4F)cc3)c12", "observed": "cell-free assay", "concentration": "20 µM", "measurement": "remaining signal", "result": "13%"}
{"SMILES": "CNC(=O)c1cc(Oc2ccc(NC(=O)Nc3ccc(Cl)c(C(F)(F)F)c3)cc2)ccn1", "observed": "enzyme activity", "mode": "inhibitor", "concentration": "0.3 µM", "measurement": "inhibition", "result": "3%"}
{"SMILES": "COc1ccc2c(c1)O[C@H](c1ccc(OC)c(OC)c1)C[C@@H]2NC(=O)C1(c2ccc3c(c2)OC(F)(F)O3)CC1", "observed": "cell-free assay", "technique": "competition with immobilised ligand", "concentration": "1 µM", "measurement": "remaining binding", "result": "100%"}
{"SMILES": "CC(C)(C)c1nc2c(s1)c1nc(N)ncc1c1ccc(NS(=O)(=O)c3c(F)cccc3F)c(F)c12", "observed": "enzyme activity", "mode": "inhibitor", "technique": "radiometric", "concentration": "1 µM", "measurement": "remaining activity", "result": "115%"}
{"SMILES": "O=C(Nc1cnn(-c2csc(C(=O)NC3COC3)c2)c1)Nc1c(F)cccc1Cl", "observed": "enzyme activity", "mode": "inhibitor", "concentration": "5 µM", "measurement": "remaining activity", "result": "94.7%"}
{"SMILES": "CNCc1ccc(-c2cc(-c3nc(-c4ccc(S(=O)(=O)C(C)C)cc4)cnc3N)on2)cc1", "observed": "enzyme activity", "mode": "inhibitor", "concentration": "2 µM", "measurement": "inhibition", "result": "0%"}
{"SMILES": "Cc1ccc(Nc2nccc(N(C)c3ccc4c(C)n(C)nc4c3)n2)cc1S(N)(=O)=O", "observed": "enzyme activity", "mode": "inhibitor", "concentration": "10 µM", "measurement": "inhibition", "result": "-3%"}
{"SMILES": "F[C@@H]1CCN(c2nccc(-c3cnn4ncccc34)n2)C1", "observed": "binding", "concentration": "1 µM", "measurement": "remaining binding", "result": "100%"}
{"SMILES": "CC[C@H](CO)Nc1nc(NCc2ccccc2)c2ncn(C(C)C)c2n1", "observed": "cell-free assay", "concentration": "0.5 µM", "measurement": "remaining signal", "result": "90%"}
{"SMILES": "Cn1nc(C(F)(F)F)cc1-c1cnc(N2CCc3cc(S(=O)(=O)Nc4c(F)cc(Cl)cc4F)cc(N4CCCC4=O)c32)nc1", "observed": "cell-free assay", "technique": "competition with immobilised ligand", "concentration": "1 µM", "measurement": "remaining binding", "result": "100%"}
{"SMILES": "CCN(CC)c1ccc(C2=NNC(=O)CC2C)cc1[N+](=O)[O-] (stereo not drawn)", "observed": "enzyme activity", "mode": "inhibitor", "concentration": "10 µM", "measurement": "remaining activity", "result": "98%"}
{"SMILES": "CN(C)C1CCN(CC#Cc2nn(C3CCCC3)c3nc(NCc4ccccc4)ncc23)C1 (stereo not drawn)", "observed": "enzyme activity", "mode": "inhibitor", "technique": "FRET", "concentration": "10 µM", "measurement": "inhibition", "result": "13%"}
{"SMILES": "Nc1nc(Nc2ccc(S(N)(=O)=O)cc2)nn1C(=O)c1c(F)cccc1F", "observed": "cell-free assay", "concentration": "0.5 µM", "measurement": "remaining signal", "result": "114%"}
{"SMILES": "O=C(Nc1cccnn1)N1CC(C/C=C/c2cncc(Oc3ccc(C(F)(F)F)cn3)n2)C1", "observed": "cell-free assay", "technique": "competition with immobilised ligand", "concentration": "1 µM", "measurement": "remaining binding", "result": "100%"}
{"SMILES": "CC(C)c1ccc(NC(=O)c2cccs2)c(-c2nc3ccccc3[nH]c2=O)c1", "observed": "enzyme activity", "mode": "inhibitor", "concentration": "1 µM", "measurement": "activity vs control", "result": "83%"}
{"SMILES": "CCS(=O)(=O)c1cc2cc(C[C@@](O)(CC(C)(C)c3ccc(F)cc3C(N)=O)C(F)(F)F)[nH]c2cn1", "observed": "cell-free assay", "technique": "competition with immobilised ligand", "concentration": "1 µM", "measurement": "remaining binding", "result": "97%"}
{"SMILES": "C[C@@H](N)[C@H]1CC[C@H](C(=O)Nc2ccncc2)CC1", "observed": "enzyme activity", "mode": "inhibitor", "technique": "TR-FRET", "concentration": "10 µM", "measurement": "inhibition", "result": "82.7%"}
{"SMILES": "CC(=O)Nc1c(C(C)=O)c(=O)n(C)c2nc(-c3ccc(Cl)cc3Cl)c(-c3ccc(Cl)cc3)cc12", "observed": "cell-free assay", "technique": "competition with immobilised ligand", "concentration": "1 µM", "measurement": "remaining binding", "result": "100%"}
{"SMILES": "Cn1cnc(Br)c1C1=CN(c2ncnc3[nH]cnc23)CCS1", "observed": "enzyme activity", "mode": "inhibitor", "technique": "radiometric", "concentration": "2 µM", "measurement": "inhibition", "result": "97.9%"}
